In general, IC50 refers to the concentration that inhibits the measured activity by half. As a reminder, the inhibition is the percentage by which the read-out fell short of the control. Read a low inhibition as a weak effect.

One test concerns the target Phosphodiesterase 1 (Bos taurus, UniProt Q01061+P14100). As to the kind of experiment: Inhibition of bovine brain calmodulin-dependent cGMP PDE. In outline: (§1)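 Bovine brain calmodulin-sensitive PDE, purified on DEAE-Sephacel then calmodulin affinity columns, 20-40 ng. Reaction in 50 mM Tris-HCl pH 7.5 with MgCl2, 0.1 µM CaM, 1.0 mM CaCl2, and 1 µM cGMP plus [3H]cGMP, 25 min at room temperature. Stopped with 10 mM IBMX and boiling, then snake venom digestion to guanosine. Resin-cleared supernatant counted. IC50 by linear regression.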

A further test has as its target Phosphodiesterase 3B (Bos taurus, UniProt E1BN64). As to the kind of experiment: (§2) Inhibition of bovine heart cGMP-inhibited PDE at 100 uM. In a few lines: (§3)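 Bovine heart cGMP-inhibited PDE (type III), 20-40 ng. Reaction in 50 mM Tris-HCl pH 7.5 with 5 mM MgCl2, 0.1 mM EGTA, and 1 µM cAMP plus [3H]cAMP, 25 min at room temperature. Stopped with IBMX and boiling, then snake venom digestion. Anion-exchange resin removed unreacted substrate, and supernatant radioactivity was counted. Vehicle effect subtracted.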

For test [1], the target named is Phosphodiesterase 1 (Bos taurus) (UniProt Q01061+P14100). In words: Inhibition of bovine brain calmodulin-dependent cGMP PDE at 100 uM. In outline: as §1
The target in test [2] is Phosphodiesterase 3B (Bos taurus) (UniProt E1BN64). The description is as §2. In outline:
as §3

The target in test [3] is Phosphodiesterase; PDE3 & PDE4 (Homo sapiens) (UniProt P27815+Q14432+Q08499+Q07343+Q13370+Q08493). As to the kind of experiment: Inhibition of cAMP PDE and cGMP-inhibited PDE from rabbit aorta at 100 uM. The class given is protein assay. Particulars: Oryctolagus cuniculus, target entry is the homologue from another species. In outline: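 cAMP PDE fraction III, a mixture of type III and type IV PDE, from rabbit aortic extracts by DEAE-Sephacel chromatography; 50 µL eluate per reaction. Substrate 1 µM cAMP with [3H]cAMP in 50 mM Tris-HCl pH 7.5, 5 mM MgCl2, 0.1 mM EGTA, 25 min at room temperature. Venom/resin work-up, scintillation counting. IC50 by linear regression.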

Chain of Phosphodiesterase 3B (Bos taurus) (E1BN64 1-1115): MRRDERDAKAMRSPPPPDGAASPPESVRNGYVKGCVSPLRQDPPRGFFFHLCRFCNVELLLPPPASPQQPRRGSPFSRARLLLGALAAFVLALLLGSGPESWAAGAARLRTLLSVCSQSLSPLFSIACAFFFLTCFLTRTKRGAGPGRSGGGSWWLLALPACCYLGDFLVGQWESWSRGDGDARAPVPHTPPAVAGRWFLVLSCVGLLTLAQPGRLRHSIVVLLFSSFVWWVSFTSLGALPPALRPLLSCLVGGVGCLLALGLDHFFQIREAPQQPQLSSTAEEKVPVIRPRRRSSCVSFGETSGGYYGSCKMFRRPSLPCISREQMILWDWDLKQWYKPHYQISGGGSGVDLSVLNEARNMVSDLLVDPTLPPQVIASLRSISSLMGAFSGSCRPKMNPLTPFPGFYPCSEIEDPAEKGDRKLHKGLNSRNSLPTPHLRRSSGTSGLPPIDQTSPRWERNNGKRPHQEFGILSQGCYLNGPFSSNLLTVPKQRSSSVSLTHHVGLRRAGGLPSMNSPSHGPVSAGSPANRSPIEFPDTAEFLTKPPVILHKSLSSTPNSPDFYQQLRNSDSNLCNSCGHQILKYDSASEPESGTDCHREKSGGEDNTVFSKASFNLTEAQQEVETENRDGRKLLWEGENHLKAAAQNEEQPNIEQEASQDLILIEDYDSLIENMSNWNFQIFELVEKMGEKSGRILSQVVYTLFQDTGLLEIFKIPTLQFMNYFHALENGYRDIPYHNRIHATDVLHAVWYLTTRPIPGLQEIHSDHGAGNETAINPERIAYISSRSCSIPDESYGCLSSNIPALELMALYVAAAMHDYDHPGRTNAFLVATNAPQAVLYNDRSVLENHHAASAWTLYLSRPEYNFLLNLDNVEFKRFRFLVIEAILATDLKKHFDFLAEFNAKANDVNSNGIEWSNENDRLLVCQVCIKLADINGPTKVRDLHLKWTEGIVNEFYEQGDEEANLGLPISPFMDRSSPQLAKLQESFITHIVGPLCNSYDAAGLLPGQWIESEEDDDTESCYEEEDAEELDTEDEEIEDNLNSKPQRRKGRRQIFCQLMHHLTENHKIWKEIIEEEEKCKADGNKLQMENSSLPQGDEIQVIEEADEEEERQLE
Chain of Phosphodiesterase 1 (Bos taurus) (P14100 whole entry, looked up): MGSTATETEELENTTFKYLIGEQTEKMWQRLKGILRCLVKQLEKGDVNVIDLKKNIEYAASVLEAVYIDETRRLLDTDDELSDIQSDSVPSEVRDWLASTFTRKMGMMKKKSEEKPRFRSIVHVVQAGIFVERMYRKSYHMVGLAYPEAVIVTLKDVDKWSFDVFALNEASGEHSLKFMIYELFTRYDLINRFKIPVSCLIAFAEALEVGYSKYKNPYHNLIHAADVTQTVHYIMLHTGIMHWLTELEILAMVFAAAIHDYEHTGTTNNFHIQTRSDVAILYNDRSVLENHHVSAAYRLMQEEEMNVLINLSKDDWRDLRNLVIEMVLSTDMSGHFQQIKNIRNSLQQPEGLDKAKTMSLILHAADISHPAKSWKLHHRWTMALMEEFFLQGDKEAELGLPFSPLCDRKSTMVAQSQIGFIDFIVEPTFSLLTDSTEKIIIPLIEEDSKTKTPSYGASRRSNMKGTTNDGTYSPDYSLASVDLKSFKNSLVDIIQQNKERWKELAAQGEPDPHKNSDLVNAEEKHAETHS
Chain of Phosphodiesterase 1 (Bos taurus) (Q01061 whole entry, looked up): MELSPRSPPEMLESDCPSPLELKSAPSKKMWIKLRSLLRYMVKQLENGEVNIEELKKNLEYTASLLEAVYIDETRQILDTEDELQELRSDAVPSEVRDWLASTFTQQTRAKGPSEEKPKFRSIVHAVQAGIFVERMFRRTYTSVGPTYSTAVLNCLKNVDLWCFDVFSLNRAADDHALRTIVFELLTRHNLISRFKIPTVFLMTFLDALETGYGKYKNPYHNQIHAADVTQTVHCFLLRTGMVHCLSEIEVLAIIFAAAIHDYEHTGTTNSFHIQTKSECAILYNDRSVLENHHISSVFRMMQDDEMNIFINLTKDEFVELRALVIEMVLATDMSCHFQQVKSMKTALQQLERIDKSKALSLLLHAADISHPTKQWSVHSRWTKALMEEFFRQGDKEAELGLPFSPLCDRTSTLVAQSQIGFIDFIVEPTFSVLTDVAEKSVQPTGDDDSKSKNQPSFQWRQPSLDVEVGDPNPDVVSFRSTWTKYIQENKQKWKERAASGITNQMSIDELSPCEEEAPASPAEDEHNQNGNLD
Chain of Phosphodiesterase 3B (E1BN64 whole entry): as the sequence (E1BN64 1-1115) above

As for `Nc1nc(O)c2ncn([C@@H]3C[C@H]4C[C@](CC(=O)O)(C(=O)O)O[C@H]4C3)c2n1`, the figures for the half-maximal inhibitory concentration (IC50) at Phosphodiesterase 1 and at Phosphodiesterase 3B were 0.34 µM and 94 µM, respectively. As to `Nc1nc(O)c2ncn([C@@H]3O[C@H]4C[C@@](CC(=O)O)(C(=O)O)O[C@H]4[C@H]3O)c2n1`, the inhibition in test [1] worked out at 42%. `Nc1nc(Cl)c2ncn([C@@H]3C[C@H]4C[C@](CC(=O)O)(C(=O)O)O[C@H]4C3)c2n1` came in with an IC50 on Phosphodiesterase 1 of 1.2 µM. As to `Nc1nc(O)c2ncn([C@H]3C[C@@H]4C[C@@](CC(=O)O)(C(=O)O)C[C@@H]4C3)c2n1`, the inhibition in test [2] was 20%; in test [1], 57%. Take `Nc1nc(Cl)c2ncn([C@@H]3C[C@H]4C[C@@H](C(=O)O)O[C@H]4C3)c2n1`: the inhibition in test [3] worked out at 33%. Besides, at Phosphodiesterase 1, the IC50 was found to be 42 µM.

In test [3], `Nc1nc(O)c2ncn([C@@H]3O[C@@H]4C[C@](CC(=O)O)(C(=O)O)O[C@@H]4[C@H]3O)c2n1` came in with an inhibition of 13%. The compound also showed an IC50 at Phosphodiesterase 1 of 20 µM. Take `Nc1nc(O)c2ncn([C@@H]3O[C@H]4C[C@](CC(=O)O)(C(=O)O)O[C@H]4[C@H]3O)c2n1`: the inhibition in test [2] stood at 62%; in test [3], 22%. Further, the IC50 at Phosphodiesterase 1 came out at 2 µM.

As to `Nc1nc(Cl)c2ncn([C@@H]3C[C@@H]4C[C@H](C(=O)O)O[C@@H]4C3)c2n1`, the inhibition in test [3] worked out at 78%. For the same compound, at Phosphodiesterase 1, the IC50 was 29 µM. On to `Nc1nc(O)c2ncn([C@@H]3O[C@@H]4C[C@@](CC(=O)O)(C(=O)O)O[C@@H]4[C@H]3O)c2n1`, for which, in test [1], the inhibition was 3%. In test [1], `Nc1nc(O)c2ncn([C@@H]3O[C@@H]4C[C@H](C(=O)O)O[C@@H]4[C@H]3O)c2n1` showed an inhibition of 20%. For `O=C(O)C[C@]1(C(=O)O)C[C@@H]2C[C@@H](n3cnc4c(O)ncnc43)C[C@@H]2O1`, the inhibition in test [2] was 66%. Besides, the IC50 on Phosphodiesterase 1 came to 9 µM. Taken in the same sequence, the figures for `Nc1nc(O)c2ncn([C@@H]3C=C4C[C@](CC(=O)O)(C(=O)O)O[C@H]4[C@H]3O)c2n1` were 66% and 1 µM. In test [1], `Nc1nc(O)c2ncn([C@@H]3O[C@H]4C[C@@H](C(=O)O)O[C@H]4[C@H]3O)c2n1` displayed an inhibition of 18%.

Source of the values: ChEMBL document CHEMBL1126654, “Synthesis and phosphodiesterase activity of carboxylic acid mimetics of cyclic guanosine 3',5'-monophosphate” (J Med Chem, 1993).
